Test results published in ChEMBL document CHEMBL1137451, “Synthesis and evaluation of antifungal properties of a series of the novel 2-amino-5-oxo-4-phenyl-5,6,7,8-tetrahydroquinoline-3-carbonitrile and its analogues” (Bioorg Med Chem, 2007).
In brackets after ≈: the same amount, converted by molar mass. Activity calls are given as the source filed them. The rule behind the calls is not given here.

Tests used:
Candida albicans [1] = assay: Antifungal activity against Candida albicans 1 at 60 ug/disc after 24 hrs by disc diffusion method; type: functional; conditions: read-out: IZ
Outline: (§1)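 Yeast suspensions (C. albicans strains 1, 2) and mycelial suspensions (F. oxysporum strains 1, 2; Mucor sp.) spread on YPG (0.3% yeast extract, 0.5% peptone, 1% glucose) or PDA agar. Compound applied on filter-paper discs at the stated amount; 28 °C, 24 h. Read-out is inhibition zone diameter. Controls: 50% v/v DMSO vehicle, cycloheximide, amphotericin B.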

Candida albicans [2] = assay: Antifungal activity against Candida albicans 1 at 40 ug/disc after 24 hrs by disc diffusion method; type: functional; conditions: for zone of inhibition at 40 µg/disc: read-out: IZ; outline: as §1
Candida albicans [3] = assay: Antifungal activity against Candida albicans 1 at 100 ug/disc after 24 hrs by disc diffusion method; type: functional; conditions: read-out: IZ; outline: as §1
Candida albicans [4] = assay: Antifungal activity against Candida albicans 2 at 40 ug/disc after 24 hrs by disc diffusion method; type: functional; conditions: for zone of inhibition at 40 µg/disc: read-out: IZ; outline: as §1
Candida albicans [5] = assay: Antifungal activity against Candida albicans 2 at 60 ug/disc after 24 hrs by disc diffusion method; type: functional; conditions: read-out: IZ; outline: as §1
Candida albicans [6] = assay: Antifungal activity against Candida albicans 2 at 100 ug/disc after 24 hrs by disc diffusion method; type: functional; conditions: read-out: IZ; outline: as §1
Fusarium oxysporum [7] = assay: Antifungal activity against Fusarium oxysporum 1 at 40 ug/disc after 24 hrs by disc diffusion method; type: functional; conditions: for zone of inhibition at 40 µg/disc: read-out: IZ; outline: as §1
Fusarium oxysporum [8] = assay: Antifungal activity against Fusarium oxysporum 1 at 60 ug/disc after 24 hrs by disc diffusion method; type: functional; conditions: read-out: IZ; outline: as §1
Fusarium oxysporum [9] = assay: Antifungal activity against Fusarium oxysporum 1 at 100 ug/disc after 24 hrs by disc diffusion method; type: functional; conditions: read-out: IZ; outline: as §1
Fusarium oxysporum [10] = assay: Antifungal activity against Fusarium oxysporum 2 at 40 ug/disc after 24 hrs by disc diffusion method; type: functional; conditions: for zone of inhibition at 40 µg/disc: read-out: IZ; outline: as §1
Fusarium oxysporum [11] = assay: Antifungal activity against Fusarium oxysporum 2 at 60 ug/disc after 24 hrs by disc diffusion method; type: functional; conditions: read-out: IZ; outline: as §1
Fusarium oxysporum [12] = assay: Antifungal activity against Fusarium oxysporum 2 at 100 ug/disc after 24 hrs by disc diffusion method; type: functional; conditions: read-out: IZ; outline: as §1
Mucor [13] = assay: Antifungal activity against Mucor at 40 ug/disc after 24 hrs by disc diffusion method; type: functional; conditions: for zone of inhibition at 40 µg/disc: read-out: IZ; outline: as §1
Mucor [14] = assay: Antifungal activity against Mucor at 60 ug/disc after 24 hrs by disc diffusion method; type: functional; conditions: read-out: IZ; outline: as §1
Mucor [15] = assay: Antifungal activity against Mucor at 100 ug/disc after 24 hrs by disc diffusion method; type: functional; conditions: read-out: IZ; outline: as §1
Candida albicans [16] = assay: Antifungal activity against Candida albicans 1 after 24 hrs by disc diffusion method; type: functional
Outline: (§2)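 Disc diffusion on Candida albicans strains 1 and 2 (yeast suspension), Fusarium oxysporum strains 1 and 2 and Mucor sp. (mycelial suspension), spread on YPG or PDA agar. Compound at graded amounts per filter-paper disc, 28 °C for 24 h. MIC taken as the lowest amount giving a 2 mm inhibition zone. Controls: 50% v/v DMSO vehicle, cycloheximide, amphotericin B.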

Candida albicans [17] = assay: Antifungal activity against Candida albicans 2 after 24 hrs by disc diffusion method; type: functional; outline: as §2
Fusarium oxysporum [18] = assay: Antifungal activity against Fusarium oxysporum 1 after 24 hrs by disc diffusion method; type: functional; outline: as §2
Fusarium oxysporum [19] = assay: Antifungal activity against Fusarium oxysporum 2 after 24 hrs by disc diffusion method; type: functional; outline: as §2
Mucor [20] = assay: Antifungal activity against Mucor at after 24 hrs by disc diffusion method; type: functional; outline: as §2
Benjaminiella poitrasii [21] = assay: Inhibition of Benjaminiella poitrasii chitin synthase at 4 ug/mL
Outline: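 Chitin synthase from Benjaminiella poitrasii measured with and without compound at 4 µg/ml, using a non-radioactive chitin synthase assay. Nikkomycin Z used as reference.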

MCF7 [22] = assay: Antiproliferative activity against human MCF7 cells assessed as cell viability by MTT assay; type: functional, cell-based
Outline: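 MCF-7 cells in MEM with 10% FBS, 37 °C, 5% CO2, seeded 10,000/well, adhered 24 h. Treated 48 h at 0, 1, 10, 100, 1000 or 2000 µg/ml (DMSO stock diluted in medium), then 24 h recovery. MTT 4 h, 2-propanol solubilisation, A570 against 630 nm. DMSO carrier set as 100% growth; IC50 taken from the dose curve; triplicates.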

Hep 3B2 [23] = assay: Antiproliferative activity against human Hep3B cells upto 400 ug/mL assessed as cell viability by MTT assay; type: functional, cell-based
Outline: (§3)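 Hep3B or MCF-7 cells in MEM with 10% heat-inactivated FBS at 37 °C, 5% CO2, seeded 10,000/well and left to adhere 24 h. Exposed 48 h to compound diluted from 4 mg/ml DMSO stock, then 24 h in fresh medium. MTT (1 mg/ml, 4 h), formazan dissolved in 2-propanol, read at 570 nm (630 nm reference). DMSO-only wells set as 100% growth; triplicates.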

MCF7 [24] = assay: Antiproliferative activity against human MCF7 cells at 1 mg/mL assessed as cell viability by MTT assay; type: functional, cell-based; outline: as §3
Hep 3B2 [25] = assay: Antiproliferative activity against human Hep3B cells at 1 mg/mL assessed as cell viability by MTT assay; type: functional, cell-based; outline: as §3
Benjaminiella poitrasii [26] = assay: Inhibition of yeast hypha transition at 20 ug/mL after 4 hrs

| MIC (Candida albicans [16]) [µg/disc] | MIC (Candida albicans [17]) [µg/disc] | MIC (Fusarium oxysporum [18]) [µg/disc] | MIC (Fusarium oxysporum [19]) [µg/disc] | MIC (Mucor [20]) [µg/disc] | inhibition (Benjaminiella poitrasii [21]) [%] | SMILES | zone of inhibition at 60 µg/disc (Candida albicans [1]) [mm] | zone of inhibition at 40 µg/disc (Candida albicans [2]) [mm] | zone of inhibition at 100 µg/disc (Candida albicans [3]) [mm] | zone of inhibition at 40 µg/disc (Candida albicans [4]) [mm] | zone of inhibition at 60 µg/disc (Candida albicans [5]) [mm] | zone of inhibition at 100 µg/disc (Candida albicans [6]) [mm] | zone of inhibition at 40 µg/disc (Fusarium oxysporum [7]) [mm] | zone of inhibition at 60 µg/disc (Fusarium oxysporum [8]) [mm] | zone of inhibition at 100 µg/disc (Fusarium oxysporum [9]) [mm] | zone of inhibition at 60 µg/disc (Fusarium oxysporum [11]) [mm] | zone of inhibition at 100 µg/disc (Fusarium oxysporum [12]) [mm] | zone of inhibition at 60 µg/disc (Mucor [14]) [mm] | zone of inhibition at 100 µg/disc (Mucor [15]) [mm] | inhibition at 20 µg/mL (Benjaminiella poitrasii [26]) [%] | further results |
| --- | --- | --- | --- | --- | --- | --- | --- | --- | --- | --- | --- | --- | --- | --- | --- | --- | --- | --- | --- | --- | --- |
| 40 | 40 | 20 | 20 | 60 | 81 | N#Cc1c(N)nc2c(c1-c1cccc([N+](=O)[O-])c1)C(=O)CCC2 | 4 | 3 | 7 | 3 | 4 | 7 | 3 | 4 | 7 | 4 | 7 | 9 | 15 | 85 | zone of inhibition at 40 µg/disc (Fusarium oxysporum [10]): 3 mm; Activity (Mucor [13]): inactive; IC50 (MCF7 [22]): 293 µg/mL (≈ 952 µM); Activity (Hep 3B2 [23]): Non-toxic; Activity (MCF7 [24]): Toxic; Activity (Hep 3B2 [25]): Toxic |
| 40 | 40 | 40 | 40 | 60 | 81 | N#Cc1c(N)nc2c(c1-c1ccc(F)cc1)C(=O)CCC2 | 4 | 2 | 6 | 2 | 4 | 6 | – | 3 | 7 | 3 | 7 | 9 | 12 | 95 | Activity (Fusarium oxysporum [7]): inactive; Activity (Fusarium oxysporum [10]): inactive; Activity (Mucor [13]): inactive |
| 40 | 40 | 40 | 40 | 40 | 91 | CC(=O)Nc1nc2c(c(-c3cccc(N4C(=O)C=CC4=O)c3)c1C#N)C(=O)CCC2 | 2 | 2 | 7 | 2 | 2 | 7 | 2 | 2 | 6 | 2 | 6 | 9 | 11 | 95 | zone of inhibition at 40 µg/disc (Fusarium oxysporum [10]): 2 mm; zone of inhibition at 40 µg/disc (Mucor [13]): 8 mm; IC50 (MCF7 [22]): 50 µg/mL (≈ 125 µM); Activity (Hep 3B2 [23]): Non-toxic; Activity (MCF7 [24]): Toxic; Activity (Hep 3B2 [25]): Toxic |
| 60 | 60 | 40 | 40 | 60 | 86 | N#Cc1c(N)nc2c(c1-c1ccccc1Cl)C(=O)CCC2 | 2 | – | 4 | – | 2 | 4 | 2 | 3 | 6 | 3 | 6 | 7 | 10 | 95 | Activity (Candida albicans [2]): inactive; Activity (Candida albicans [4]): inactive; zone of inhibition at 40 µg/disc (Fusarium oxysporum [10]): 2 mm; Activity (Mucor [13]): inactive |
| 40 | 40 | 40 | 40 | 60 | 91 | Cc1ccc(-c2c(C#N)c(N)nc3c2C(=O)CCC3)cc1 | 4 | 3 | 7 | 3 | 4 | 7 | 2 | 3 | 7 | 3 | 7 | 10 | 14 | 90 | zone of inhibition at 40 µg/disc (Fusarium oxysporum [10]): 2 mm; Activity (Mucor [13]): inactive |
| 40 | 40 | 60 | 60 | 60 | 81 | N#Cc1c(N)nc2c(c1-c1ccc(Cl)cc1)C(=O)CCC2 | 3 | 2 | 5 | 2 | 3 | 5 | – | 4 | 7 | 4 | 7 | 7 | 10 | 95 | Activity (Fusarium oxysporum [7]): inactive; Activity (Fusarium oxysporum [10]): inactive; Activity (Mucor [13]): inactive |
| 40 | 40 | 40 | 40 | 40 | – | C[C@@H]1[C@H](O)[C@@H](C)/C=C/C=C/C=C/C=C/C=C/C=C/C=C/[C@H](O[C@@H]2O[C@H](C)[C@@H](O)[C@H](N)[C@@H]2O)C[C@@H]2O[C@](O)(C[C@@H](O)C[C@@H](O)[C@H](O)CC[C@@H](O)C[C@@H](O)CC(=O)O[C@H]1C)C[C@H](O)[C@H]2C(=O)O [AMPHOTERICIN B] | 7 | 4 | 12 | 4 | 7 | 12 | 2 | 6 | 9 | 6 | 9 | 7 | 10 | – | zone of inhibition at 40 µg/disc (Fusarium oxysporum [10]): 3 mm; zone of inhibition at 40 µg/disc (Mucor [13]): 5 mm; IC50 (MCF7 [22]): 60 µg/mL (≈ 64.9 µM); Activity (Hep 3B2 [23]): Non-toxic; Activity (MCF7 [24]): Toxic; Activity (Hep 3B2 [25]): Toxic |
| 60 | 60 | 40 | 40 | 40 | 76 | N#Cc1c(N)nc2c(c1-c1cccc(N)c1)C(=O)CCC2 | 3 | – | 6 | – | 3 | 6 | 2 | 3 | 5 | 3 | 5 | 7 | 10 | 95 | Activity (Candida albicans [2]): inactive; Activity (Candida albicans [4]): inactive; zone of inhibition at 40 µg/disc (Fusarium oxysporum [10]): 2 mm; zone of inhibition at 40 µg/disc (Mucor [13]): 5 mm |
| 60 | 60 | 60 | 60 | 40 | 61 | CC(=O)N(C(C)=O)c1nc2c(c(-c3ccc(C)cc3)c1C#N)C(=O)CCC2 | 4 | – | 6 | – | 4 | 6 | – | 2 | 4 | 2 | 4 | 7 | 10 | 90 | Activity (Candida albicans [2]): inactive; Activity (Candida albicans [4]): inactive; Activity (Fusarium oxysporum [7]): inactive; Activity (Fusarium oxysporum [10]): inactive; zone of inhibition at 40 µg/disc (Mucor [13]): 3 mm |
